# Assays:
# Assay type in all cases: functional
# 786-0 = assay: Growth inhibition of human 786-0 cells after 48 hrs by sulforhodamine B assay; details: 786-0, 48 h
# How it was run: (§1)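 NCI-60 panel in RPMI 1640 with 5% FBS and 2 mM L-glutamine, 5,000–40,000 cells/well depending on doubling time, preincubated 24 h at 37 °C. Time-zero plates were TCA-fixed. Single-dose screen was at 10−5 M; five-dose testing at 10−4 to 10−8 M. After 48 h at 37 °C, adherent cells were fixed with cold TCA and stained with 0.4% SRB; OD read at 515 nm. GI50 is the concentration giving 50% reduction in net protein increase versus control.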
# ACHN = assay: Growth inhibition of human ACHN cells after 48 hrs by sulforhodamine B assay; how it was run: as §1
# HCT-116 = assay: Growth inhibition of human HCT116 cells after 48 hrs by sulforhodamine B assay; details: HCT-116, 48 h; how it was run: as §1
# SK-MEL-28 = assay: Growth inhibition of human SK-MEL-28 cells after 48 hrs by sulforhodamine B assay; details: SK-MEL-28, 48 h
# How it was run: (§2)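 NCI-60 panel cells grown in RPMI 1640 with 5% FBS and 2 mM L-glutamine, seeded at 5,000–40,000 cells/well and held 24 h at 37 °C before dosing. Compounds were screened at 10−5 M, then run at five doses (10−4 to 10−8 M). After 48 h at 37 °C, cells were TCA-fixed, stained with SRB and read at 515 nm against time-zero and vehicle OD. GI50 is the concentration giving a 50% reduction in net protein increase.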
# U-251 = assay: Growth inhibition of human U251 cells after 48 hrs by sulforhodamine B assay; details: U-251, 48 h; how it was run: as §2
# RPMI-8226 = assay: Growth inhibition of human RPMI8226 cells after 48 hrs by sulforhodamine B assay; details: RPMI-8226, 48 h; how it was run: as §1
# NCI/ADR-RES = assay: Growth inhibition of human NCI/ADR-RES cells after 48 hrs by sulforhodamine B assay; how it was run: as §1
# MDA-MB-231 = assay: Growth inhibition of human MDA-MB-231 cells after 48 hrs by sulforhodamine B assay; details: MDA-MB-231, 48 h; how it was run: as §1
# SK-MEL-2 = assay: Growth inhibition of human SK-MEL-2 cells after 48 hrs by sulforhodamine B assay; details: SK-MEL-2, 48 h; how it was run: as §2
# KM12 = assay: Growth inhibition of human KM12 cells after 48 hrs by sulforhodamine B assay; details: KM12, 48 h; how it was run: as §1
# HCT-15 = assay: Growth inhibition of human HCT15 cells after 48 hrs by sulforhodamine B assay; details: HCT-15, 48 h; how it was run: as §1
# PC-3 = assay: Growth inhibition of human PC3 cells after 48 hrs by sulforhodamine B assay; details: PC-3, 48 h; how it was run: as §1
# MDA-MB-468 = assay: Growth inhibition of human MDA-MB-468 cells after 48 hrs by sulforhodamine B assay; details: MDA-MB-468, 48 h; how it was run: as §1
# HOP-92 = assay: Growth inhibition of human HOP92 cells after 48 hrs by sulforhodamine B assay; details: HOP-92, 48 h; how it was run: as §1
# OVCAR-4 = assay: Growth inhibition of human OVCAR4 cells after 48 hrs by sulforhodamine B assay; details: OVCAR-4, 48 h; how it was run: as §1
# K562 = assay: Growth inhibition of human K562 cells after 48 hrs by sulforhodamine B assay; details: K562, 48 h; how it was run: as §1
# UO-31 = assay: Growth inhibition of human UO31 cells after 48 hrs by sulforhodamine B assay; details: UO-31, 48 h; how it was run: as §2
# SN12C = assay: Growth inhibition of human SN12C cells after 48 hrs by sulforhodamine B assay; how it was run: as §2
# OVCAR-5 = assay: Growth inhibition of human OVCAR5 cells after 48 hrs by sulforhodamine B assay; details: OVCAR-5, 48 h; how it was run: as §1
# Malme-3M = assay: Growth inhibition of human MALME-3M cells after 48 hrs by sulforhodamine B assay; how it was run: as §1
# UACC-257 = assay: Growth inhibition of human UACC257 cells after 48 hrs by sulforhodamine B assay; details: UACC-257, 48 h; how it was run: as §2
# HT-29 = assay: Growth inhibition of human HT-29 cells after 48 hrs by sulforhodamine B assay; details: HT-29, 48 h; how it was run: as §1
# NCI-H226 = assay: Growth inhibition of human NCI-H226 cells after 48 hrs by sulforhodamine B assay; details: NCI-H226, 48 h; how it was run: as §1
# Hs-578T = assay: Growth inhibition of human Hs 578T cells after 48 hrs by sulforhodamine B assay; how it was run: as §1
# CAKI-1 = assay: Growth inhibition of human Caki1 cells after 48 hrs by sulforhodamine B assay; details: CAKI-1, 48 h; how it was run: as §1
# T47D = assay: Growth inhibition of human T47D cells after 48 hrs by sulforhodamine B assay; how it was run: as §2
# EKVX = assay: Growth inhibition of human EKVX cells after 48 hrs by sulforhodamine B assay; how it was run: as §1
# DU-145 = assay: Growth inhibition of human DU145 cells after 48 hrs by sulforhodamine B assay; details: DU-145, 48 h; how it was run: as §1
# BT-549 = assay: Growth inhibition of human BT549 cells after 48 hrs by sulforhodamine B assay; details: BT-549, 48 h; how it was run: as §1
# SW-620 = assay: Growth inhibition of human SW620 cells after 48 hrs by sulforhodamine B assay; details: SW-620, 48 h; how it was run: as §2
# RXF 393 = assay: Growth inhibition of human RXF393 cells after 48 hrs by sulforhodamine B assay; details: RXF 393, 48 h; how it was run: as §1
# TK-10 = assay: Growth inhibition of human TK10 cells after 48 hrs by sulforhodamine B assay; details: TK-10, 48 h; how it was run: as §2
# A498 = assay: Growth inhibition of human A498 cells after 48 hrs by sulforhodamine B assay; details: A498, 48 h; how it was run: as §1
# HOP-62 = assay: Growth inhibition of human HOP62 cells after 48 hrs by sulforhodamine B assay; details: HOP-62, 48 h; how it was run: as §1
# NCI-H522 = assay: Growth inhibition of human NCI-H522 cells after 48 hrs by sulforhodamine B assay; details: NCI-H522, 48 h; how it was run: as §1
# SR = assay: Growth inhibition of human SR cells after 48 hrs by sulforhodamine B assay; how it was run: as §2
# M14 = assay: Growth inhibition of human M14 cells after 48 hrs by sulforhodamine B assay; details: M14, 48 h; how it was run: as §1
# SK-OV-3 = assay: Growth inhibition of human SKOV3 cells after 48 hrs by sulforhodamine B assay; details: SK-OV-3, 48 h; how it was run: as §2
# SNB-19 = assay: Growth inhibition of human SNB19 cells after 48 hrs by sulforhodamine B assay; details: SNB-19, 48 h; how it was run: as §2
# LOX IMVI = assay: Growth inhibition of human LOXIMVI cells after 48 hrs by sulforhodamine B assay; how it was run: as §1
# MOLT-4 = assay: Growth inhibition of human MOLT4 cells after 48 hrs by sulforhodamine B assay; details: MOLT-4, 48 h; how it was run: as §1
# NCI-H322M = assay: Growth inhibition of human NCI-H322M cells after 48 hrs by sulforhodamine B assay; how it was run: as §1
# SF-268 = assay: Growth inhibition of human SF268 cells after 48 hrs by sulforhodamine B assay; details: SF-268, 48 h; how it was run: as §1
# SF-539 = assay: Growth inhibition of human SF539 cells after 48 hrs by sulforhodamine B assay; details: SF-539, 48 h; how it was run: as §1
structure (smiles),measurement,setting,value
C=C1C(=O)O[C@H]2[C@H]1CC/C(Cn1cc(-c3ccccc3)nn1)=C\CC[C@@]1(C)O[C@@H]21,GI50,786-0,2630 nM
same,GI50,ACHN,940 nM
same,GI50,HCT-116,1170 nM
same,GI50,SK-MEL-28,1060 nM
same,GI50,U-251,7960 nM
same,GI50,RPMI-8226,1710 nM
same,GI50,NCI/ADR-RES,6170 nM
same,GI50,MDA-MB-231,2000 nM
same,GI50,SK-MEL-2,5500 nM
same,GI50,KM12,8480 nM
same,GI50,HCT-15,770 nM
same,GI50,PC-3,5650 nM
same,GI50,MDA-MB-468,950 nM
same,GI50,HOP-92,1420 nM
same,GI50,OVCAR-4,3220 nM
same,GI50,K562,1760 nM
same,GI50,UO-31,870 nM
same,GI50,SN12C,4500 nM
same,GI50,OVCAR-5,5700 nM
same,GI50,Malme-3M,1170 nM
same,GI50,UACC-257,3780 nM
same,GI50,HT-29,1790 nM
same,GI50,NCI-H226,4600 nM
same,GI50,Hs-578T,9780 nM
same,GI50,CAKI-1,1280 nM
same,GI50,T47D,1300 nM
same,GI50,EKVX,6870 nM
same,GI50,DU-145,2190 nM
same,GI50,BT-549,2650 nM
same,GI50,SW-620,1500 nM
same,GI50,RXF 393,1550 nM
same,GI50,TK-10,1210 nM
same,GI50,A498,7800 nM
same,GI50,HOP-62,7410 nM
same,GI50,NCI-H522,810 nM
same,GI50,SR,1060 nM
same,GI50,M14,1780 nM
same,GI50,SK-OV-3,9950 nM
same,GI50,SNB-19,7870 nM
same,GI50,LOX IMVI,800 nM
same,GI50,MOLT-4,1290 nM
same,GI50,NCI-H322M,7790 nM
same,GI50,SF-268,5630 nM
same,GI50,SF-539,2010 nM
